For series [1], the target named is Vascular endothelial growth factor receptor 2 (Homo sapiens) (UniProt P35968). In words: Inhibition of recombinant KDR (unknown origin) using poly (Glu, Tyr) 4:1 as substrate at 1000 nM incubated for 60 mins by ELISA relative to control. In short, it runs like this:
(§1)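 Recombinant tyrosine kinases assayed on wells precoated with poly(Glu,Tyr)4:1 (20 µg/mL). ATP 10 µmol/L in HEPES pH 7.4 buffer with MgCl2, MnCl2, Na3VO4 and DTT; compound in 1% DMSO, 1% DMSO as control. Reaction 60 min at 37 °C. Phosphotyrosine detected with PY99 and HRP anti-mouse, o-phenylenediamine, A490. Inhibition % relative to control; two experiments.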
On the technique in general: An ELISA detects its analyte on a solid surface through an enzyme-linked reagent.

In series [2] the target is Receptor tyrosine-protein kinase erbB-2 (Homo sapiens) (UniProt P04626). In words: Inhibition of recombinant ERBB2 (unknown origin) using poly (Glu, Tyr) 4:1 as substrate at 1000 nM incubated for 60 mins by ELISA relative to control. In short, it runs like this:
as §1

Series [3] in a line: Selectivity ratio of IC50 for human NCI-HCC827 cells to IC50 for human MKN45 cells. The class given is ADME, cell-based. To be noted: mkn-45. In short, it runs like this:
(§2)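 Both IC50s in each ratio come from one proliferation assay. Cells were seeded and exposed the next day to a range of concentrations for 72 h, then read by SRB or MTT. IC50s were fitted by four-parameter concentration–response, with each concentration at least in triplicate and at least 2 experiments. BaF3/TPR-Met is murine pre-B BaF3 transfected with TPR-MET and puromycin-selected.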

Series [4] concerns the target Tyrosine-protein kinase receptor UFO (Homo sapiens, UniProt P30530). The series is described as follows: Inhibition of recombinant AXL (unknown origin) using poly (Glu, Tyr) 4:1 as substrate incubated for 60 mins by ELISA.
Series [5] relates to AGS. The series is described as follows: Antiproliferative activity against human AGS cells after 72 hrs by SRB or MTT assay. The class given is functional, cell-based. In short, it runs like this: (§3)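 Cells seeded, exposed next day to a range of concentrations for 72 h. Growth read by sulforhodamine B or MTT. IC50 from four-parameter concentration-response fit. Each concentration tested at least in triplicate, with at least 2 experiments.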
Background: Formazan colour is commonly taken as a measure of viable cells.

Series [6] deals with MDA-MB-231. In words: Antiproliferative activity against human MDA-MB-231 cells after 72 hrs by SRB or MTT assay. The class given is functional, cell-based. Particulars: MDA-MB-231, 72 h. In short, it runs like this:
as §3

A short description of series [7]: Selectivity ratio of IC50 for human U87MG cells to IC50 for human EBC1 cells. Particulars: u-87mg atcc. The class given is ADME, cell-based.
Series [8] addresses Ephrin type-A receptor 2 (Homo sapiens) (UniProt P29317). In words: Inhibition of recombinant EPHA2 (unknown origin) using poly (Glu, Tyr) 4:1 as substrate at 1000 nM incubated for 60 mins by ELISA relative to control. In short, it runs like this: as §1
The nature of series [9]: Selectivity ratio of IC50 for human SGC7901 cells to IC50 for human MKN45 cells. Format: ADME, cell-based. Particulars: sgc-7901. In short, it runs like this:
(§4)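 Each cell line was seeded in 96-well plates, then exposed the next day to a range of compound concentrations for 72 h. Growth was read by SRB or MTT assay, and IC50 was fitted by a four-parameter concentration-response curve. Each concentration was run at least in triplicate, in at least 2 experiments. BaF3/TPR-Met are murine pre-B BaF3 cells transfected with TPR-MET cDNA and selected in puromycin.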

Series [10] in a line: Tmax in Sprague-Dawley rat at 10 mg/kg, po administered as single dose. The class given is ADME, organism-based. Particulars: in vivo. In short, it runs like this: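 Male Sprague-Dawley rats (n=3), single dose. IV 2 mg/kg in 1% DMA/9% Cremophor/90% saline; PO 10 mg/kg in 0.5% CMC-Na. For one compound, IV 10 mg/kg in DMSO/Tween 80/PEG40 and PO 10 mg/kg in 10% DMSO/5% Tween 80/85% saline.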

A short description of series [11]: Selectivity ratio of IC50 for human NCI-H226 cells to IC50 for human MKN45 cells. The class given is ADME, cell-based. In short, it runs like this: as §2
In series [12] the test system is NCI-H661. In words: Antiproliferative activity against human NCI-H661 cells after 72 hrs by SRB or MTT assay. The class given is functional, cell-based. Particulars: NCI-H661, 72 h. In short, it runs like this:
as §3

Series [13] in a line: Selectivity ratio of IC50 for human SNU1 cells to IC50 for human MKN45 cells. Format: ADME, cell-based. To be noted: mkn-45.
Series [14] can be described thus: Selectivity ratio of IC50 for human SNU16 cells to IC50 for mouse BAF3 cells expressing TPR-MET. The class given is ADME, cell-based.
Series [15] concerns the target T1, Hepatocyte growth factor receptor (Homo sapiens, UniProt P08581). The series is described as follows: Inhibition of c-Met phosphorylation at Tyrosine 1235 in HGF stimulated human U87MG cells at 10 nM after 1 hr by Western blot analysis. The class given is cell-based. To be noted: U-87MG ATCC. In short, it runs like this: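 U87MG cells serum-starved 24 h, pretreated with compound 1 h at 37 °C, then stimulated with HGF (100 ng/mL) for 15 min. Lysed in 1× SDS sample buffer, resolved by 10% SDS-PAGE and blotted to nitrocellulose. Probed for phospho-c-Met, phospho-ERK1/2, phospho-AKT and totals, with GAPDH as loading control. ECL detection.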

Series [16] in a line: Selectivity ratio of IC50 for human PANC1 cells to IC50 for human EBC1 cells. The class given is ADME, cell-based. To be noted: panc-1. In short, it runs like this:
as §4

Series [17] addresses T1, Hepatocyte growth factor receptor. The series is described as follows: Inhibition of c-Met in human MKN45 cells assessed as reduction in AKT phosphorylation at Serine 473 at 10 nM after 1 hr by Western blot analysis. Format: cell-based. Particulars: MKN-45. In short, it runs like this:
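EBC-1 or MKN45 cells treated with compound 1 h at 37 °C without HGF, then lysed in 1× SDS sample buffer. Lysates run on 10% SDS-PAGE and transferred to nitrocellulose. Probed with antibodies to c-Met, phospho-c-Met, phospho-ERK1/2, phospho-AKT, AKT and GAPDH, then HRP secondary. ECL detection.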

In series [18] the test system is Mus musculus. The series is described as follows: Toxicity in athymic nude mouse xenografted with human EBC1 cells assessed as body weight loss at 6.25 to 25 mg/kg, po bid for 21 days measured twice a week during compound dosing. Format: organism-based. To be noted: in vivo, 504 h. In short, it runs like this:
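Nude mice carrying s.c. EBC-1 tumor fragments, randomized at 100–200 mm³ (n=6 treated, n=12 vehicle). Dosed orally twice daily for 21 days. Body weight and caliper tumor volume measured twice weekly.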

Series [19] can be described thus: Selectivity ratio of IC50 for human Calu3 cells to IC50 for mouse BAF3 cells expressing TPR-MET. The class given is ADME, cell-based. In short, it runs like this: as §2

Calls of active or inactive are those of the source. The calls are words filed in the database; no cut-off is given here.

T1 sequence (P08581 whole entry): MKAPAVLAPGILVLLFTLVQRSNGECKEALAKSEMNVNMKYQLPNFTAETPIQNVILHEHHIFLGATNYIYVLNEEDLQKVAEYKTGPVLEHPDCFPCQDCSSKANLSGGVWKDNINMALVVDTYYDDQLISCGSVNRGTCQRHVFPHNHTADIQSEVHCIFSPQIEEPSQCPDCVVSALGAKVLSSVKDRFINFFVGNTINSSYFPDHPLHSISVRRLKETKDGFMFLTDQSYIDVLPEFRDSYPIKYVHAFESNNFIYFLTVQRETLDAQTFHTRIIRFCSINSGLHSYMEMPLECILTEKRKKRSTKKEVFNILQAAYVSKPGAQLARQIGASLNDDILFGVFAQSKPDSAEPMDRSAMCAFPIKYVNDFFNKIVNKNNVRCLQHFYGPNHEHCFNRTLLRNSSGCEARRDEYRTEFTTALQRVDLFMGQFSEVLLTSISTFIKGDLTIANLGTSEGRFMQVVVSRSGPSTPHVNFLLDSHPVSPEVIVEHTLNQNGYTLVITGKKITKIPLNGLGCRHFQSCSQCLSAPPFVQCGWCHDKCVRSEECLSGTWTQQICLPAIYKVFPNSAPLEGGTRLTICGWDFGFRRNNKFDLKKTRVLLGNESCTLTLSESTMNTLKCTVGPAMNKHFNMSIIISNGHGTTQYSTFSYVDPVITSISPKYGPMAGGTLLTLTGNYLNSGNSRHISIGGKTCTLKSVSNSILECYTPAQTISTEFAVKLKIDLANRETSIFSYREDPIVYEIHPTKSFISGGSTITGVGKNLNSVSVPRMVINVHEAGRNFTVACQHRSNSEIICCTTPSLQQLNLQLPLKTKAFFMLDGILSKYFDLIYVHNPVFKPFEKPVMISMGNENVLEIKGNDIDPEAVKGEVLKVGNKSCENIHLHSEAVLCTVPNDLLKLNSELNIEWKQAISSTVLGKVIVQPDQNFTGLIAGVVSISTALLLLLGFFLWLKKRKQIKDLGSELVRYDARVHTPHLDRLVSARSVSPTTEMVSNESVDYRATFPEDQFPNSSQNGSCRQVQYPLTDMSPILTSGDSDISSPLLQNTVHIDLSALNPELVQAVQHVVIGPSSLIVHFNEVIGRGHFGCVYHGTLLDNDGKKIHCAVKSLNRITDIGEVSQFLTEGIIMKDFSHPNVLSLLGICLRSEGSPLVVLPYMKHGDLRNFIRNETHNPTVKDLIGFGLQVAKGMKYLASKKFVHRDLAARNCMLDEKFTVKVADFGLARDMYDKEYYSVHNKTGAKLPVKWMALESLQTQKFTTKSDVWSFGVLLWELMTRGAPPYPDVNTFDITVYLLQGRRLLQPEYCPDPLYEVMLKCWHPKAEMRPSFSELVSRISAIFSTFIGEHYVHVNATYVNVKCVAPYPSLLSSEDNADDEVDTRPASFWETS
Receptor tyrosine-protein kinase erbB-2 (Homo sapiens), sequence (P04626 whole entry): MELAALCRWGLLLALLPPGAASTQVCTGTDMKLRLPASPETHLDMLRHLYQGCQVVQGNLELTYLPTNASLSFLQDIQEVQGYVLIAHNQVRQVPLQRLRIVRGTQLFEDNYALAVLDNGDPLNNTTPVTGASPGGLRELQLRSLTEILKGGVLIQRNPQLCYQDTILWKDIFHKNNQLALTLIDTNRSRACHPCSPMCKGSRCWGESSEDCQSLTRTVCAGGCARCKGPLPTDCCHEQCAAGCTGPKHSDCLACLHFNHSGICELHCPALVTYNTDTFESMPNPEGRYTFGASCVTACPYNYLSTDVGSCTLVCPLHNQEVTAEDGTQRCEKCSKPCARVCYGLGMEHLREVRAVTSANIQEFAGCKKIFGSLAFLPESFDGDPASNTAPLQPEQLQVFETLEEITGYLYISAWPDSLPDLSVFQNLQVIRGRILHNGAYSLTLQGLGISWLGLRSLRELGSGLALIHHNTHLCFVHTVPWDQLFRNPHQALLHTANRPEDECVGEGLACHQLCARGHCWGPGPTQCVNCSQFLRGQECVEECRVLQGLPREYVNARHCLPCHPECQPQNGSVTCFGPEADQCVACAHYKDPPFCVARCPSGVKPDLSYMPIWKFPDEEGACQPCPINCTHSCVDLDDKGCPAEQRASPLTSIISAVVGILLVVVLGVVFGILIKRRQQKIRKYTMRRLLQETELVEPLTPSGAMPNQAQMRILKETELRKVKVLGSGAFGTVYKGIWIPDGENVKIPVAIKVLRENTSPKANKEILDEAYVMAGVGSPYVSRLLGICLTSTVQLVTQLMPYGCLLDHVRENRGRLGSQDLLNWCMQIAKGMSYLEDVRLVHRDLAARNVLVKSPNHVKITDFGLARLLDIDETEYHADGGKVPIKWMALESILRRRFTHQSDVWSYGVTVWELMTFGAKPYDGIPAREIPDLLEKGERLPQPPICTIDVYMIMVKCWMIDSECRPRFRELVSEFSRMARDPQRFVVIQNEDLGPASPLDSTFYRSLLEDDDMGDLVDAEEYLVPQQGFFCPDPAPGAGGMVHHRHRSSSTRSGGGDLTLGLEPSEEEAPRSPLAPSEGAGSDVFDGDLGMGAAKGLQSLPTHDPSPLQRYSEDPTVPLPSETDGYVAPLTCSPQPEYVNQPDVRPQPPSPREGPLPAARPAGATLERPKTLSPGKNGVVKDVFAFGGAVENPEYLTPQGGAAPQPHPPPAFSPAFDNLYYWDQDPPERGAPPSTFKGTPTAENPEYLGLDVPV
Vascular endothelial growth factor receptor 2 (Homo sapiens), sequence (P35968 whole entry): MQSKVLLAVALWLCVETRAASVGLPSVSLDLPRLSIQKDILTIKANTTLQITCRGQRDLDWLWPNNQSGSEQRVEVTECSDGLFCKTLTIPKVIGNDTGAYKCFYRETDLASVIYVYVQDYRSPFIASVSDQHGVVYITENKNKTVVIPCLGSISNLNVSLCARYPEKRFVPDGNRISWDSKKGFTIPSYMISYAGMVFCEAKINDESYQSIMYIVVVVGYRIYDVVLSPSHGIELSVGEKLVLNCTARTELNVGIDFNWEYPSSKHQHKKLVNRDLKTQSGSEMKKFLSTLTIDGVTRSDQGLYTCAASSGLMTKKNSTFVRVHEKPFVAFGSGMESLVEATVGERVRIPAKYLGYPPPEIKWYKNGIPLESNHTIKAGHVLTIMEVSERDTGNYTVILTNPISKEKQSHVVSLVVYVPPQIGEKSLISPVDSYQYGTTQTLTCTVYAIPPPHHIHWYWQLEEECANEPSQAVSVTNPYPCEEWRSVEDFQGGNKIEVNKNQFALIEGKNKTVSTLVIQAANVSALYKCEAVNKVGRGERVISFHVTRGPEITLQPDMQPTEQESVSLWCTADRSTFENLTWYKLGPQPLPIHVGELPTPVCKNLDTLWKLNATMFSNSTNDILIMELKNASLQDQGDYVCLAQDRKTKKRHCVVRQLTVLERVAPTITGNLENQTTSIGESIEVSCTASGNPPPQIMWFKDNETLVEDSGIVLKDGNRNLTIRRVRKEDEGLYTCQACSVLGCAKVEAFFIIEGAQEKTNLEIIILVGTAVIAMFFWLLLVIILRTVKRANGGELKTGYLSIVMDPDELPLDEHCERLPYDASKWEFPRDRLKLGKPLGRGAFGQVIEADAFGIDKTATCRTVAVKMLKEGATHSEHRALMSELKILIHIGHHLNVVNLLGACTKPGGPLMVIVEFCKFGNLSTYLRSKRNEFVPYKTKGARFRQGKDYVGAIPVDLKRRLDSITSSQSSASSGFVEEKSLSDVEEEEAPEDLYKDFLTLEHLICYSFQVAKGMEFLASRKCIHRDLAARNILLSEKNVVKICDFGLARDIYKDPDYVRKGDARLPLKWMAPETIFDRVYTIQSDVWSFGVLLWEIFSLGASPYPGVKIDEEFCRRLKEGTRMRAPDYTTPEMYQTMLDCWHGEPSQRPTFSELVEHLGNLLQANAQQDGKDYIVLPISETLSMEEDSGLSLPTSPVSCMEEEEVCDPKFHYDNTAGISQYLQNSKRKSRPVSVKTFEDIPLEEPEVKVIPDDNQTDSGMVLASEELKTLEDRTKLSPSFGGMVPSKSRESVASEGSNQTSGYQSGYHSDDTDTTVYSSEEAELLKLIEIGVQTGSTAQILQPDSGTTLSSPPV
Tyrosine-protein kinase receptor UFO, sequence (P30530 whole entry): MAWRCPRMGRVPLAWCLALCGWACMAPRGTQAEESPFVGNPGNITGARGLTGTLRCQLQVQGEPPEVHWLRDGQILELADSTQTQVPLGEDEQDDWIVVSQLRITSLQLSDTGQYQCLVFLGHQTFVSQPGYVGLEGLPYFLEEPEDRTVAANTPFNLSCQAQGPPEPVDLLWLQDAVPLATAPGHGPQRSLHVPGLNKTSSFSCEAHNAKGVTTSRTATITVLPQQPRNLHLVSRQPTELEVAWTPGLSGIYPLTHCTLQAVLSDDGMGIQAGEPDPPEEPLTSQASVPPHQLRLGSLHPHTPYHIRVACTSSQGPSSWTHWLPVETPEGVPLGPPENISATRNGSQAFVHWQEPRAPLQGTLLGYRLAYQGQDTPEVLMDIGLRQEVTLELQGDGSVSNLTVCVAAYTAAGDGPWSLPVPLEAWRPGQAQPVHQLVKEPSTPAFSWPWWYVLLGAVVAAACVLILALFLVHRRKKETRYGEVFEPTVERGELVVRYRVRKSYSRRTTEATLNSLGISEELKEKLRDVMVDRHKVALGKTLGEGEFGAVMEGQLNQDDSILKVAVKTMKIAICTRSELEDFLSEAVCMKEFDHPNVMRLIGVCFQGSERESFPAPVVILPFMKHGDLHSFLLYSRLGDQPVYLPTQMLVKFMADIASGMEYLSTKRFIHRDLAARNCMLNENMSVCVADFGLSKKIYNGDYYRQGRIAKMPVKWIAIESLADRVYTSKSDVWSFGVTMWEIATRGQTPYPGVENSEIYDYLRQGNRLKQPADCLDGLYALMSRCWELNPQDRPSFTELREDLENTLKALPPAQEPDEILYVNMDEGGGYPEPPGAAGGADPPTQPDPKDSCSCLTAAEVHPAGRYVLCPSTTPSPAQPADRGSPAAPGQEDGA

With `Fc1ccc(-c2cnc3nnc(C(F)(F)c4ccc5ncccc5c4)n3n2)cc1`, the figures for the inhibition in [1], in [2] and in [8] were 15.3%, 31.5% and 6.1%, respectively. The “Ratio IC50” value in series [3] was 10000; in [7], 10000; in series [9] it was greater than 10000; in series [11], greater than 10000; in series [13], 10000; in series [14] it was 10000. Further, the “Ratio IC50” value in series [16] was 10000; in [19], greater than 10000. Moreover, the IC50 in [4] was greater than 1 µM; in series [5], greater than 10 µM; in series [6], greater than 10 µM; in series [12] it was greater than 10 µM. In addition, the Tmax in series [10] stood at 1 h. The inhibition entry in series [15] and in [17] was “Active” each time. Besides, in [18], the Activity result is given as “Non-toxic”.

What is called inhibition is the relative decrease from the control value, in per cent. As usually defined, the IC50 is the concentration that gives 50% inhibition. What is called Tmax is the time from dosing to the highest level.

For the origin of these results see ChEMBL document CHEMBL3797175, “Discovery of 6-(difluoro(6-(4-fluorophenyl)-[1,2,4]triazolo[4,3-b][1,2,4]triazin-3-yl)methyl)quinoline as a highly potent and selective c-Met inhibitor” (Eur J Med Chem, 2016).
